The values below come from ChEMBL document CHEMBL4622983, “Structure-Activity Relationship Studies of α-Ketoamides as Inhibitors of the Phospholipase A and Acyltransferase Enzyme Family” (J Med Chem, 2020).

Assay [1] deals with T1, Phospholipase A and acyltransferase 3 (Homo sapiens, UniProt P53816).
T1 sequence (P53816 whole entry): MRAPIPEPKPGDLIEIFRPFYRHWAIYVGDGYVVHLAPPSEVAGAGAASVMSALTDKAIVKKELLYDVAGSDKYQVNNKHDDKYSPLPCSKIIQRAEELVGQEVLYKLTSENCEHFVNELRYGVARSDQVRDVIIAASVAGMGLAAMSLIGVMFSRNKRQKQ
Nature of the assay: Inhibition of full-length C-terminal FLAG-tagged human PLAAT3 expressed in HEK293T cell lysate preincubated for 30 mins followed by MB064 addition and measured after 20 mins by SDS-PAGE based ABPP analysis. The assay is classed as cell-free, HEK-293T. Put shortly:
(§1)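 Dose–response competitive ABPP on cytosol only, from HEK293T overexpressing FLAG-tagged PLAAT. Inhibitor 30 min rt, then MB064 20 min rt. PLAAT2 0.25 μg/μL with 250 nM probe; PLAAT3 0.5 μg/μL with 250 nM; PLAAT4 and PLAAT5 1 μg/μL with 500 nM. Fluorescence normalized to Coomassie. IC50 from curves, reported as pIC50 ± SEM, n = 3.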

Assay [2] deals with T2, Phospholipase A and acyltransferase 4 (Homo sapiens, UniProt Q9UL19).
T2 sequence (Q9UL19 whole entry): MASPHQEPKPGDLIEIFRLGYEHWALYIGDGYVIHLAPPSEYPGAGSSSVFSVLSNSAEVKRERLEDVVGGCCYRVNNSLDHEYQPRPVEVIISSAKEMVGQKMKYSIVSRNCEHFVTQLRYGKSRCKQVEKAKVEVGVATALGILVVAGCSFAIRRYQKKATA
Nature of the assay: Inhibition of full-length C-terminal FLAG-tagged human PLAAT4 expressed in HEK293T cell lysate preincubated for 30 mins followed by MB064 addition and measured after 20 mins by SDS-PAGE based ABPP analysis. The assay is classed as cell-free, HEK-293T. Put shortly: as §1

Assay [3] has as its target Diacylglycerol lipase-alpha (Mus musculus) (UniProt Q6WQJ1). Nature of the assay: Inhibition of mouse brain membrane DAGLalpha assessed as enzyme remaining activity at 10 uM preincubated for 30 mins followed by MB064 or FP-TAMRA addition and measured after 15 mins by SDS-PAGE based ABPP analysis relative to control. The assay is classed as cell membranes. Put shortly: (§2)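 Mouse brain membrane proteome (2 μg/μL) preincubated with 10 μM inhibitor for 30 min at rt. Then MB064 250 nM or FP-TAMRA 500 nM for 15 min at rt. Resolved on 10% SDS-PAGE, fluorescence normalized to Coomassie. Reported as % remaining activity ± SD, n = 3.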

Assay [4] deals with Diacylglycerol lipase-beta (Mus musculus) (UniProt Q91WC9). Nature of the assay: Inhibition of mouse brain membrane DAGLbeta assessed as enzyme remaining activity at 10 uM preincubated for 30 mins followed by MB064 or FP-TAMRA addition and measured after 15 mins by SDS-PAGE based ABPP analysis relative to control. The assay is classed as cell membranes. Put shortly: as §2
Sequence of Diacylglycerol lipase-beta (Mus musculus) (Q91WC9 whole entry): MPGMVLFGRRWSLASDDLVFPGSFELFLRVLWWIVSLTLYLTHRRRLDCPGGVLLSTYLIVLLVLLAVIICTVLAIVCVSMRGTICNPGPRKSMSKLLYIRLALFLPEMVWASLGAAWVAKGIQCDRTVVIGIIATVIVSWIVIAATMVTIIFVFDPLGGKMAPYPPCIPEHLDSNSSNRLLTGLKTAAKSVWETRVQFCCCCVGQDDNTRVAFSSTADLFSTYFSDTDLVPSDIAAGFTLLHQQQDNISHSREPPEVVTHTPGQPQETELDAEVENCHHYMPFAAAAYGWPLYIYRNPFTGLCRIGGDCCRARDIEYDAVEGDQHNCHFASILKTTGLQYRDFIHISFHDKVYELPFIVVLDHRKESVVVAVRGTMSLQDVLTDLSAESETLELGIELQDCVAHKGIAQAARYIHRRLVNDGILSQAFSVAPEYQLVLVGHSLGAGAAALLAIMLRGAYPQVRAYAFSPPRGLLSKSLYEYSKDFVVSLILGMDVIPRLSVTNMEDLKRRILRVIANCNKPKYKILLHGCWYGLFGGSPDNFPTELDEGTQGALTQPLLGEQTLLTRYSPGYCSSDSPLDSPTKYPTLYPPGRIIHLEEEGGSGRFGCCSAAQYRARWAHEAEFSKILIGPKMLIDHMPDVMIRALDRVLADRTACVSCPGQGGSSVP
In assay [5] the target is T3, Phospholipase A and acyltransferase 2 (Homo sapiens) (UniProt Q9NWW9).
T3 sequence (whole entry): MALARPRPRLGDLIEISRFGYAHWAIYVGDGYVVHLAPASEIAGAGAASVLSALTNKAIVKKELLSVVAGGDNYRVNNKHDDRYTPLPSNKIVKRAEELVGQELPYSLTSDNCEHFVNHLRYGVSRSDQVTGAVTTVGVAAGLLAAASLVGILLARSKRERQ
Nature of the assay: Inhibition of full-length C-terminal FLAG-tagged human PLAAT2 expressed in human U2OS cells assessed as reduction in absolute N-palmitoleoylethanolamine level at 10 uM incubated for 4 hrs by LC-MS/MS analysis. The assay is classed as cell-based. In short, it runs like this:
(§3)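 U2OS cells transfected with PLAAT2, PLAAT5 or empty vector (PEI, 1:5 plasmid/PEI). At 24 h, switched to serum-free medium with 10 μM compound (0.1% DMSO) or DMSO for 4 h at 37 °C. Pellets extracted with MTBE against deuterated internal standards. NAEs, 2-AG and free fatty acids quantified by LC–MS/MS, normalized to live cell count. Four biological replicates; one-way ANOVA.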

For assay [6], the target named is T4, Phospholipase A and acyltransferase 5 (Homo sapiens) (UniProt Q96KN8).
T4 sequence (whole entry): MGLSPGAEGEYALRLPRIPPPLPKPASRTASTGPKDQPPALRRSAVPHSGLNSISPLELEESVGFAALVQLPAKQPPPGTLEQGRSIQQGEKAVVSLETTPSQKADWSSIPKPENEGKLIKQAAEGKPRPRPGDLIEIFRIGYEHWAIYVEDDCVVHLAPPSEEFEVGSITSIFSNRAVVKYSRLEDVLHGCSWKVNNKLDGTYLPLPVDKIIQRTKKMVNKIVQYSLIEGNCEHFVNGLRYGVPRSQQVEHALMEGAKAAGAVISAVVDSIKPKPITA
Nature of the assay: Inhibition of full-length C-terminal FLAG-tagged human PLAAT5 expressed in human U2OS cells assessed as reduction in absolute N-stearoylethanolamine level at 10 uM incubated for 4 hrs by LC-MS/MS analysis. In kind it is cell-based. In short, it runs like this: as §3

In assay [7] the target is T4, Phospholipase A and acyltransferase 5 (Homo sapiens). Nature of the assay: Inhibition of full-length C-terminal FLAG-tagged human PLAAT5 expressed in human U2OS cells assessed as reduction in absolute N-eicosapentaenoylethanolamine level at 10 uM incubated for 4 hrs by LC-MS/MS analysis. The assay is classed as cell-based. Put shortly: as §3
Assay [8] relates to U2OS. Nature of the assay: Downregulation of N-palmitoleoylethanolamine level in human U2OS cells at 10 uM after 4 hrs by LC-MS/MS analysis. The assay is classed as functional, cell-based. In short, it runs like this: as §3
The subject of assay [9] is U2OS. Nature of the assay: Downregulation of N-oleoylethanolamine level in human U2OS cells at 10 uM after 4 hrs by LC-MS/MS analysis. In kind it is functional, cell-based. In short, it runs like this:
as §3

Assay [10] concerns U2OS. Nature of the assay: Downregulation of N-arachidonoylethanolamine level in human U2OS cells at 10 uM after 4 hrs by LC-MS/MS analysis. The assay is classed as functional, cell-based. Put shortly:
as §3

The subject of assay [11] is U2OS. Nature of the assay: Downregulation of N-eicosapentaenoylethanolamine level in human U2OS cells at 10 uM after 4 hrs by LC-MS/MS analysis. The assay is classed as functional, cell-based. In short, it runs like this: as §3
Assay [12] has as its target T3, Phospholipase A and acyltransferase 2 (Homo sapiens). Nature of the assay: Inhibition of full-length C-terminal FLAG-tagged human PLAAT2 expressed in human U2OS cells assessed as reduction in 2-AG level at 10 uM incubated for 4 hrs by LC-MS/MS analysis. In kind it is cell-based. Put shortly: as §3
Assay [13] addresses T4, Phospholipase A and acyltransferase 5 (Homo sapiens). Nature of the assay: Inhibition of full-length C-terminal FLAG-tagged human PLAAT5 expressed in human U2OS cells assessed as reduction in 2-AG level at 10 uM incubated for 4 hrs by LC-MS/MS analysis. In kind it is cell-based. Put shortly:
as §3

For assay [14], the system named is U2OS. Nature of the assay: Inhibition of serine hydrolase in human U2OS cell membrane fraction at 10 uM preincubated for 30 mins followed by MB064 addition and measured after 15 mins by SDS-PAGE based competitive ABPP analysis. In short, it runs like this:
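U2OS cytosol or membrane lysate at 2.5 μg/μL, pretreated with inhibitor or DMSO vehicle for 30 min at rt. Probe then added for 15 min at rt: MB064 at 2 μM or FP-TAMRA at 500 nM. Samples denatured in Laemmli buffer and resolved by SDS-PAGE. In-gel fluorescence scanned at Cy3/Cy5 settings and normalized to Coomassie staining.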

Assay [15] concerns the target Cytosolic phospholipase A2 delta (Homo sapiens) (UniProt Q86XP0). Nature of the assay: Inhibition of human PLA2G4D expressed in HEK293T cell lysates at 10 uM preincubated for 30 mins followed by FP-TAMRA addition and measured after 20 mins by SDS-PAGE based competitive ABPP analysis. In kind it is cell-free. Particulars: HEK-293T. Put shortly:
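hPLA2G4B, C or D-overexpressing membrane lysate (1 μg/μL) preincubated with inhibitor for 30 min at rt. FP-TAMRA 500 nM added for 20 min at rt. In-gel fluorescence after SDS-PAGE, normalized to Coomassie.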

Molecules are shown by their SMILES. The source made the active and inactive calls. The rule behind the calls is not given here.

As usually defined, the IC50 is the point on the concentration scale where inhibition reaches its midpoint. A low value points to inhibition by little substance.

Sequence of Diacylglycerol lipase-alpha (Mus musculus) (Q6WQJ1 whole entry): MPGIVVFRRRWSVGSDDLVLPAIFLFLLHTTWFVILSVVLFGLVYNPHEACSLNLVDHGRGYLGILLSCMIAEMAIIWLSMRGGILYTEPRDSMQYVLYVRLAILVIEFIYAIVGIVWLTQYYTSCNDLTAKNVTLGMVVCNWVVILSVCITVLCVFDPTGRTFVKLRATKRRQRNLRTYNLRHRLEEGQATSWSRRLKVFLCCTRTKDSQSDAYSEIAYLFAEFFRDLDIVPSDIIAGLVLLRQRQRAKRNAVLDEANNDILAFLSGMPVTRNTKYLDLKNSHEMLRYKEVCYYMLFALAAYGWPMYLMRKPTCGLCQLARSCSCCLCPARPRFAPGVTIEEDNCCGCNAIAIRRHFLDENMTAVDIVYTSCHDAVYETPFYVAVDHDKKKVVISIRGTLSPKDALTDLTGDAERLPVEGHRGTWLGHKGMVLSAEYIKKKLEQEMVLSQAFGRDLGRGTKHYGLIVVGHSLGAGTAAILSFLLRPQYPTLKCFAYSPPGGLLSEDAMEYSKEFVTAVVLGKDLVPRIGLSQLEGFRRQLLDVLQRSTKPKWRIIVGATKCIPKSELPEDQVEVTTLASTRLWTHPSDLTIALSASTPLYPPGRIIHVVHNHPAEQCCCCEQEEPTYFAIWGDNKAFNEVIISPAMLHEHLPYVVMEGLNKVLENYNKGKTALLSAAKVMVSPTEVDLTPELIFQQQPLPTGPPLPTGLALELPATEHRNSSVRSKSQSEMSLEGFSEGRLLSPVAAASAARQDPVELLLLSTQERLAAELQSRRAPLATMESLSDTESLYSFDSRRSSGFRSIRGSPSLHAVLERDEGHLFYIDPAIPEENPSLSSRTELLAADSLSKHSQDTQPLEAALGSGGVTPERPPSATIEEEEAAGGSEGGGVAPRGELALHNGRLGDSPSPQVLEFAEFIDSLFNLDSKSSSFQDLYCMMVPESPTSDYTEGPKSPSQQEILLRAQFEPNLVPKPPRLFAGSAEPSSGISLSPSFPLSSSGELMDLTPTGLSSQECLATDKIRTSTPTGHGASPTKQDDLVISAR
Sequence of Cytosolic phospholipase A2 delta (Homo sapiens) (Q86XP0 whole entry): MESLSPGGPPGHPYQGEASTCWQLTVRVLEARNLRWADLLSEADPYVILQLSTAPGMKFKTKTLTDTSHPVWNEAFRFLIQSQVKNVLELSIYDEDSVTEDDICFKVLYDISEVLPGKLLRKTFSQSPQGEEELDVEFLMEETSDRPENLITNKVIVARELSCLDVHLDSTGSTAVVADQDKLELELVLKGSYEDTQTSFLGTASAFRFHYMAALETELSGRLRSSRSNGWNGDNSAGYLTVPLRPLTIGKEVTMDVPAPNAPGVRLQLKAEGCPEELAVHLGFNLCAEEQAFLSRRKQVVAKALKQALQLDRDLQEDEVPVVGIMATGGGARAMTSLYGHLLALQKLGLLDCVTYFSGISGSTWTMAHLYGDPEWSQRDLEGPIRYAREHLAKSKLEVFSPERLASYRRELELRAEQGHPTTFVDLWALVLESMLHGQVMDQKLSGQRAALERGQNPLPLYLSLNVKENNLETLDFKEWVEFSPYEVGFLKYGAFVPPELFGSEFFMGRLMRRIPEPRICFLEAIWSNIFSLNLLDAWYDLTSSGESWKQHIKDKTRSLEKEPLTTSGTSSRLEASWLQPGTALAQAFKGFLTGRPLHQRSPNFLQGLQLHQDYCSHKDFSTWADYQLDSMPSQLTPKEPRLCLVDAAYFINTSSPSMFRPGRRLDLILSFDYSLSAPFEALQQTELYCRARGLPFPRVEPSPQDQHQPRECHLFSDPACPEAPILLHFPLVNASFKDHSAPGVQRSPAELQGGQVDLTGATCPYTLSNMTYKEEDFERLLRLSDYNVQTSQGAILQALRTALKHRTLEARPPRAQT

As to `O=C(CCCc1ccccc1)C(=O)NCCc1ccc(Oc2ccccc2)cc1`, the IC50 is 251 nM in [1] and 50.1 nM in assay [2]. The Activity turned out to be 97% in assay [3] and 83% in [4]. Also, the inhibition result in assay [5], in assay [6] and in [7] was “Active” in each case. In addition, the inhibition result (in the assay with U2OS [8]; with U2OS [9]; in the assay on U2OS [10]; in the assay on U2OS [11]; in assay [12]; in assay [13]) was “inactive” in each case. For the same molecule, the inhibition entry (with U2OS [14]; in [15]) was “inactive” in each case.
